High-throughput results from PubChem BioAssay.
An excerpt weighted towards active compounds, which were near 1.5% of everything screened.
PP1 counter = PP1-alpha (human) inhibition in PP5 counter-screen. P62136. purified PP1alpha, OMFP fluorescence. inhibition, % at 6.7 µM. hit rate 0.9% among 320,000;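 active = inhibition above the mean inhibition of all tested compounds plus 3 SD, computed separately for each screening campaign, cut at about 15% in these data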
PKD1 kinase inh = inhibitors of human PKD1 kinase. Q15139. inhibition, % (no concentration beside the values). hit rate 0.056% among 200,000. PKD1 kinase fluorescence polarization assay; in the data active = inhibition above about 50%
PP5 primary = inhibitors of human protein phosphatase 5 (PP5) | P53041 | purified PP5c, OMFP substrate fluorescence | inhibition, % at 6.7 µM | hit rate 0.18% among 320,000 | AID 1987;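 active = inhibition above the campaign's mean inhibition across all tested compounds plus 3 SD, cut at about 9.5% in these data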;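 also: 0% = DMSO only and 100% = 100 µM cantharidin control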
p97 inhibitor = inhibitors of human p97 ATPase; inhibition, % at 8 µM; hit rate 0.42% among 220,000; recombinant p97 ATPase, Kinase-Glo ATP luminescence, 3 h; P55072; in the data active = inhibition above about 15%;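 also: 0% = DMSO vehicle and 100% = wells lacking enzyme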
Hsp70 act = switches on Hsp70 transcription | hit rate 0.04% among 200,000 | activation, % at 10 µM | HeLa Hsp70 promoter luciferase reporter, luminescence; scaled: vehicle 0, proteasome-inhibitor control 100% | AID 1203;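 active = activation above the mean across all tested compounds plus 3 SD, cutoff set per campaign, cut at about 5.5% in these data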;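 also: 100% = MG132 at 30 µM as the positive control and 0% = DMSO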
RBBP9 inh = blocks human serine hydrolase RBBP9; O75884; recombinant RBBP9, FP-Rh probe fluorescence polarization; inhibition, % at 7.94 µM; hit rate 0.2% among 220,000; AID 1515;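 active = inhibition above the campaign mean of all tested compounds plus 3 SD, cut at about 14% in these data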;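 also: plate controls were DMSO wells with RBBP9 for no effect and wells lacking RBBP9 protein for full effect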
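Test system – recombinant human RBBP9 · Input – RBBP9 2.5 µM in dispensing solution, pre-mixing · Medium – Tris buffer pH 8.0, NaCl, Pluronic · Schedule – preincubation 30 min plus labeling 45 min at 25 °C · Measured by – fluorescence polarization · Measure – % inhibition · Controls – DMSO and no-protein wells · Replicates – one well per compound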
The depositor's hits bear a star.

What do the screens show for `Cc1ccc(-c2csc(C3C(N)=NC(S)=C(C#N)C34CCCCC4)n2)cc1` (stereo unspecified)?
PP1 counter: 16.6*; PKD1 kinase inh: 1.5; PP5 primary: 3.9; p97 inhibitor: -1.8; Hsp70 act: -0.1; RBBP9 inh: -5.7

Results for CC(=O)Oc1ccc(C(=O)Nc2cccc(C(=O)c3cccc(NC(=O)c4ccc(OC(C)=O)cc4)c3)c2)cc1 ?
PP1 counter: 15.4*; PKD1 kinase inh: 6.8; PP5 primary: 0.5; p97 inhibitor: -0.4; Hsp70 act: 0.0; RBBP9 inh: -5.6

Results for N#C/C(=C\c1cn(CCOc2ccccc2)c2ccccc12)C(=O)NCC1CCCO1 (stereo unspecified) ?
PP1 counter: 4.0; PKD1 kinase inh: 5.9; PP5 primary: 7.3; p97 inhibitor: -7.1; Hsp70 act: 0.1; RBBP9 inh: -21.8

Results for CCc1ccc(N=C2NC(=O)CS2)cc1 ?
PP1 counter: -0.5; PP5 primary: 1.8

What do the screens show for `COc1ccc(/C=N/NC(=O)c2nc(-c3ccccc3)n(-c3ccccc3)n2)c(O)c1`?
PP1 counter: 15.9*; PKD1 kinase inh: -5.6; PP5 primary: 0.0; p97 inhibitor: 6.7; Hsp70 act: 0.0; RBBP9 inh: 4.8

Results for CCC1CCCCN1S(=O)(=O)c1ccc(C(=O)Nc2nnc(C3=COCCO3)o2)cc1 (stereo unspecified) ?
PP1 counter: 16.7*; PP5 primary: 1.8

Results for CN(C)CCCNC(=O)C1(O)c2cc(Br)ccc2NC(=O)N1c1c(F)cccc1F (stereo unspecified) ?
PP1 counter: 1.0; PP5 primary: 0.8

What do the screens show for `CC(=O)c1ccc(-c2cc([C@H]3[C@H]4C=CC[C@@H](C)[C@@H]4C(=O)N3Cc3ccccc3)ccc2F)cc1`?
PP1 counter: 5.3; PP5 primary: 0.9

Results for Cc1cc(N2C(=O)C(O)=C(C(=O)c3cc4ccccc4o3)C2c2cccc(Cl)c2)no1 (stereo unspecified) ?
PP1 counter: 27.5*; PP5 primary: -0.6

Results for Cc1cc(OCc2cc(C(=O)NCc3csc(C(C)C)n3)no2)cc(C)c1Cl ?
PP1 counter: -2.9; PP5 primary: 5.4

Results for CCC(=O)c1ccc(OCC(=O)OCC(=O)N2c3ccccc3CC2C)cc1 (stereo unspecified) ?
PP1 counter: -3.6; PP5 primary: 1.8

What do the screens show for `CC1=C(C(=O)OCc2ccccc2)C(c2cccc([N+](=O)[O-])c2)NC(=O)N1C` (stereo unspecified)?
PP1 counter: 3.1; PP5 primary: 3.2

Results for Cc1ccc(S(=O)(=O)C(C#N)c2nc3ccccc3nc2N2CCCC2)cc1 (stereo unspecified) ?
PP1 counter: 3.4; PKD1 kinase inh: -6.8; PP5 primary: 4.8; p97 inhibitor: 19.6*; Hsp70 act: -0.2; RBBP9 inh: -4.1

Results for CCOc1ccc(NC(=O)c2sc3nc(N4CCOCC4)c4c(c3c2N)CC(C)(C)OC4)cc1 ?
PP1 counter: -2.5; PP5 primary: -1.3

How did COc1ccc(C(C[N+](=O)[O-])c2c(-c3ccccc3)cc3ccccn23)c(OC)c1 (stereo unspecified) do in these assays?
PP1 counter: 16.8*; PKD1 kinase inh: -3.1; PP5 primary: -2.5; p97 inhibitor: 4.3; Hsp70 act: 0.4; RBBP9 inh: -11.4

How did Cc1ncc(CO)c(/C=N/NC(=S)Nc2ccc(C(C)C)cc2)c1O do in these assays?
PP1 counter: -2.4; PP5 primary: 2.2; p97 inhibitor: 6.1; RBBP9 inh: 4.3

Results for O=C(O)c1ccc(N/N=C/c2ccc(-c3ccc(Cl)cc3Cl)o2)cc1 ?
PP1 counter: 13.4; PP5 primary: -1.6; p97 inhibitor: -0.8; RBBP9 inh: -1.6

What do the screens show for `NC(=O)c1cc(N)ccc1N1CCCC1`?
PP1 counter: 13.2; PKD1 kinase inh: 13.6; PP5 primary: 1.4; p97 inhibitor: 7.7; Hsp70 act: -0.3; RBBP9 inh: 5.5

What do the screens show for `Cc1nc2c(C(=O)NCCc3ccccc3Cl)c[nH]n2c(=O)c1Cl`?
PP1 counter: 16.7*; PKD1 kinase inh: -19.8; PP5 primary: 3.0; p97 inhibitor: 0.5; Hsp70 act: -0.2; RBBP9 inh: 1.3

What do the screens show for `Cc1ccc(Sc2ccc([N+](=O)[O-])cc2[N+](=O)[O-])nc1`?
PP1 counter: -4.3; PKD1 kinase inh: 1.1; PP5 primary: 1.0; p97 inhibitor: 0.4; Hsp70 act: -0.2; RBBP9 inh: -5.8

How did O=C(Nc1ccc2nc(-c3ccco3)c(-c3ccco3)nc2c1)N1CCCCCC1 do in these assays?
PP1 counter: 36.6*; PKD1 kinase inh: 3.2; PP5 primary: 4.0; p97 inhibitor: 4.4; Hsp70 act: -0.3; RBBP9 inh: -0.2

How did O=C(Nc1cc(-c2ccccc2)[nH]n1)c1ccc(Cl)cc1 do in these assays?
PP1 counter: 17.4*; PP5 primary: 1.2; p97 inhibitor: 1.7; RBBP9 inh: -14.3

How did Cc1ccc(-c2ccc(/C=C3\C(=O)ON=C3c3ccccc3)o2)c([N+](=O)[O-])c1 do in these assays?
PP1 counter: 17.0*; PKD1 kinase inh: -10.6; PP5 primary: 3.5; p97 inhibitor: -5.7; Hsp70 act: -0.5; RBBP9 inh: -2.3

How did O=C(CNC(=O)c1ccc([N+](=O)[O-])cc1)N/N=C\c1ccc(OC(=O)c2ccccc2)cc1 do in these assays?
PP1 counter: 16.0*; PKD1 kinase inh: -6.1; PP5 primary: -0.8; p97 inhibitor: 1.6; Hsp70 act: -0.3; RBBP9 inh: -0.2

Results for O=C(Nc1ccc([N+](=O)[O-])cc1)Nc1ccc(OC(F)F)c(Cl)c1 ?
PP1 counter: 17.5*; PKD1 kinase inh: -9.4; PP5 primary: 8.9; p97 inhibitor: -0.4; Hsp70 act: -0.4; RBBP9 inh: -25.2

Results for O=C(O)C1CCCCC1C(=O)NCc1ccc(Cl)c(Cl)c1 (stereo unspecified) ?
PP1 counter: 3.2; PKD1 kinase inh: 4.6; PP5 primary: 0.1; p97 inhibitor: 1.6; Hsp70 act: -0.4; RBBP9 inh: -2.2

How did Fc1ccc(CCN2CCN=C2Nc2ccccc2)cc1 do in these assays?
PP1 counter: -0.4; PP5 primary: 1.7

How did CCOc1ccc(NC(=NCc2ccc3c(c2)OCO3)SC2CC(=O)N(c3ccc(OCC)cc3)C2=O)cc1 (stereo unspecified) do in these assays?
PP1 counter: -1.5; PKD1 kinase inh: -6.4; PP5 primary: -1.1; p97 inhibitor: 0.8; Hsp70 act: -0.3; RBBP9 inh: 1.9

How did CC(C)(C)C(=O)Cn1nc(Cl)nc1Cl do in these assays?
PP1 counter: -1.3; PKD1 kinase inh: -5.1; PP5 primary: 0.3; p97 inhibitor: 4.2; Hsp70 act: 0.0; RBBP9 inh: -5.1
